ChEMBL document CHEMBL1158537, “Antibacterial activities of aminoglycoside antibiotics-derived cationic amphiphiles. Polyol-modified neomycin B-, kanamycin A-, amikacin-, and neamine-based amphiphiles with potent broad spectrum antibacterial activity” (2010)
Values after ≈ are worked out from the molar mass of the structure shown.

Assays:
Staphylococcus aureus [1] = experiment: Antibacterial activity against Staphylococcus aureus ATCC 29213 after 24 hrs by macrobroth dilution method; assay type: functional
In short: (§1)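 Reference strains from the American Type Culture Collection were tested by broth macrodilution following CLSI methodology. The read-out was the minimum inhibitory concentration, reported in μg/mL. The same method was used for the Gram-positive and Gram-negative organisms.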

Staphylococcus aureus [2] = experiment: Antibacterial activity against methicillin-resistant Staphylococcus aureus ATCC 33592 after 24 hrs by macrobroth dilution method; assay type: functional; in short: as §1
[3] = system: Staphylococcus epidermidis; experiment: Antibacterial activity against Staphylococcus epidermidis […] after 24 hrs by macrobroth dilution method; assay type: functional
In short: (§2)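 Broth macrodilution was run following CLSI methodology against ATCC reference strains and clinical isolates from the Canadian Intensive Care Unit (CAN-ICU) study, with Gram-positive and Gram-negative organisms tested. The value is the minimum inhibitory concentration, reported in μg/mL.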

[4] = system: Staphylococcus epidermidis; experiment: Antibacterial activity against methicillin-resistant Staphylococcus epidermidis ATCC 14990 after 24 hrs by macrobroth dilution method; assay type: functional
Streptococcus pneumoniae = experiment: Antibacterial activity against Streptococcus pneumoniae ATCC 49619 after 24 hrs by macrobroth dilution method; assay type: functional; in short: as §2
Escherichia coli [5] = experiment: Antibacterial activity against gentamicin-resistant Escherichia coli ATCC 6174 after 24 hrs by macrobroth dilution method; assay type: functional; in short: as §1
Escherichia coli [6] = experiment: Antibacterial activity against Escherichia coli ATCC 25922 after 24 hrs by macrobroth dilution method; assay type: functional; in short: as §1
Escherichia coli [7] = experiment: Antibacterial activity against Escherichia coli CAN-ICU 63074 after 24 hrs by macrobroth dilution method; assay type: functional; in short: as §2
Pseudomonas aeruginosa [8] = experiment: Antibacterial activity against Pseudomonas aeruginosa ATCC 27853 after 24 hrs by macrobroth dilution method; assay type: functional; in short: as §2
Pseudomonas aeruginosa [9] = experiment: Antibacterial activity against Pseudomonas aeruginosa CAN-ICU 62308 after 24 hrs by macrobroth dilution method; assay type: functional; in short: as §2
[10] = system: Stenotrophomonas maltophilia; experiment: Antibacterial activity against Stenotrophomonas maltophilia CAN-ICU 62585 after 24 hrs by macrobroth dilution method; assay type: functional; in short: as §2
Acinetobacter baumannii = experiment: Antibacterial activity against Acinetobacter baumannii CAN-ICU 63169 after 24 hrs by macrobroth dilution method; assay type: functional; in short: as §2
Klebsiella pneumoniae = experiment: Antibacterial activity against Klebsiella pneumoniae ATCC 13883 after 24 hrs by macrobroth dilution method; details: ATCC 13883, 24 h

Compound | MIC (Staphylococcus aureus [1]; ATCC 29213, 24 h) [µg/mL] | MIC (Staphylococcus aureus [2]; ATCC 33592, 24 h) [µg/mL] | MIC [3] [µg/mL] | MIC ([4]; ATCC 14990, 24 h) [µg/mL] | MIC (Streptococcus pneumoniae; ATCC 49619, 24 h) [µg/mL] | MIC (Escherichia coli [5]; ATCC 6174, 24 h) [µg/mL] | MIC (Escherichia coli [6]; ATCC 25922, 24 h) [µg/mL] | MIC (Escherichia coli [7]; CAN-ICU 63074, 24 h) [µg/mL] | MIC (Pseudomonas aeruginosa [8]; ATCC 27853, 24 h) [µg/mL] | MIC (Pseudomonas aeruginosa [9]; CAN-ICU 62308, 24 h) [µg/mL] | MIC ([10]; CAN-ICU 62585, 24 h) [µg/mL] | MIC (Acinetobacter baumannii; CAN-ICU 63169, 24 h) [µg/mL] | MIC (Klebsiella pneumoniae) [µg/mL] | other results
CN(C)c1ccc(NC(=O)OC[C@H]2O[C@H](O[C@@H]3[C@@H](OC(=O)Nc4ccc(N(C)C)cc4)[C@H](O[C@H]4O[C@H](CN)[C@@H](OC(=O)Nc5ccc(N(C)C)cc5)[C@H](OC(=O)Nc5ccc(N(C)C)cc5)[C@H]4OC(=O)Nc4ccc(N(C)C)cc4)[C@@H](N)C[C@H]3N)[C@H](OC(=O)Nc3ccc(N(C)C)cc3)[C@@H](N)[C@@H]2OC(=O)Nc2ccc(N(C)C)cc2)cc1.O=C(O)C(F)(F)F | 16 | 32 | 16 | 32 | > 256 | 256 | 256 | 256 | > 256 | 256 | > 256 | > 256 | > 256 | –
NC[C@@H]1O[C@H](O[C@H]2[C@@H](OCc3ccc(Cl)cc3)[C@H](O[C@@H]3[C@@H](OCc4ccc(Cl)cc4)[C@H](N)C[C@H](N)[C@H]3O[C@H]3O[C@H](CN)[C@@H](OCc4ccc(Cl)cc4)[C@H](OCc4ccc(Cl)cc4)[C@H]3N)O[C@@H]2COCc2ccc(Cl)cc2)[C@H](N)[C@@H](OCc2ccc(Cl)cc2)[C@@H]1OCc1ccc(Cl)cc1.O=C(O)C(F)(F)F | 64 | 64 | 32 | 64 | 128 | > 128 | 128 | 64 | > 128 | > 128 | > 128 | > 128 | 128 | –
CC(C)(C)c1ccc(COC[C@H]2O[C@@H](O[C@@H]3[C@@H](OCc4ccc(C(C)(C)C)cc4)[C@H](N)C[C@H](N)[C@H]3O[C@H]3O[C@H](CN)[C@@H](OCc4ccc(C(C)(C)C)cc4)[C@H](OCc4ccc(C(C)(C)C)cc4)[C@H]3N)[C@H](OCc3ccc(C(C)(C)C)cc3)[C@@H]2O[C@H]2O[C@@H](CN)[C@@H](OCc3ccc(C(C)(C)C)cc3)[C@H](OCc3ccc(C(C)(C)C)cc3)[C@H]2N)cc1.O=C(O)C(F)(F)F | 128 | 128 | 64 | 64 | 256 | 128 | 128 | 128 | 256 | 128 | > 128 | > 128 | > 128 | –
COC[C@H]1O[C@H](O[C@@H]2[C@@H](OC)[C@H](OC3O[C@H](CN)[C@@H](OC)[C@H](OC)[C@H]3OC)[C@@H](N)C[C@H]2N)[C@H](OC)[C@@H](N)[C@@H]1OC.O=C(O)C(F)(F)F (stereo not given in full) | > 256 | > 256 | 256 | > 256 | > 256 | > 256 | > 256 | > 256 | > 256 | > 256 | > 256 | > 256 | > 256 | –
NC[C@@H]1O[C@H](O[C@H]2[C@@H](OC(=O)Nc3ccccc3)[C@H](O[C@@H]3[C@@H](OC(=O)Nc4ccccc4)[C@H](N)C[C@H](N)[C@H]3O[C@H]3O[C@H](CN)[C@@H](OC(=O)Nc4ccccc4)[C@H](OC(=O)Nc4ccccc4)[C@H]3N)O[C@@H]2COC(=O)Nc2ccccc2)[C@H](N)[C@@H](OC(=O)Nc2ccccc2)[C@@H]1OC(=O)Nc1ccccc1.O=C(O)C(F)(F)F | 1 | 1 | 0.5 | 0.5 | 16 | 16 | 32 | 16 | 256 | 128 | 4 | 32 | 256 | –
COC[C@H]1O[C@@H](O[C@@H]2[C@@H](OC)[C@H](N)C[C@H](N)[C@H]2O[C@H]2O[C@H](CN)[C@@H](OC)[C@H](OC)[C@H]2N)[C@H](OC)[C@@H]1O[C@H]1O[C@@H](CN)[C@@H](OC)[C@H](OC)[C@H]1N.O=C(O)C(F)(F)F | > 256 | > 256 | 256 | > 256 | > 256 | > 256 | > 256 | > 256 | > 256 | > 256 | > 256 | > 256 | > 256 | –
GENTAMICIN | – | – | 0.25 | – | – | – | – | – | – | – | – | – | – | MIC (Staphylococcus aureus [1]): 1 µg/mL; MIC (Staphylococcus aureus [2]): 2 µg/mL; MIC [4]: 32 µg/mL; MIC (Streptococcus pneumoniae): 4 µg/mL; MIC (Escherichia coli [5]): 128 µg/mL; MIC (Escherichia coli [6]): 1 µg/mL; MIC (Escherichia coli [7]): 8 µg/mL; MIC (Pseudomonas aeruginosa [8]): 8 µg/mL; MIC (Pseudomonas aeruginosa [9]): 128 µg/mL; MIC [10]: > 512 µg/mL; MIC (Acinetobacter baumannii): 128 µg/mL
NCC[C@H](O)C(=O)N[C@@H]1C[C@H](N)[C@@H](O[C@H]2O[C@H](CN)[C@@H](O)[C@H](O)[C@H]2O)[C@H](O)[C@H]1O[C@H]1O[C@H](CO)[C@@H](O)[C@H](N)[C@H]1O [AMIKACIN] | 4 (≈ 6.83 µM) | 8 (≈ 13.7 µM) | 1 (≈ 1.71 µM) | 2 (≈ 3.42 µM) | 8 (≈ 13.7 µM) | 2 (≈ 3.42 µM) | 4 (≈ 6.83 µM) | 32 (≈ 54.6 µM) | 4 (≈ 6.83 µM) | 128 (≈ 219 µM) | > 512 | 128 (≈ 219 µM) | 0.5 (≈ 0.854 µM) | –
NC[C@H]1O[C@H](O[C@H]2[C@H](OC(=O)Nc3ccccc3)[C@@H](O[C@H]3O[C@H](COC(=O)Nc4ccccc4)[C@@H](OC(=O)Nc4ccccc4)[C@H](N)[C@H]3OC(=O)Nc3ccccc3)[C@H](N)C[C@@H]2N)[C@H](OC(=O)Nc2ccccc2)[C@@H](OC(=O)Nc2ccccc2)[C@@H]1OC(=O)Nc1ccccc1.O=C(O)C(F)(F)F | 32 | 32 | 4 | 8 | 64 | > 256 | > 256 | > 256 | > 256 | > 256 | > 256 | > 256 | > 256 | –
NC[C@@H]1O[C@@H](O[C@H]2[C@H](O)[C@@H](O[C@H]3O[C@H](CO)[C@@H](O)[C@H](N)[C@H]3O)[C@H](N)C[C@@H]2N)[C@@H](O)[C@H](O)[C@H]1O [KANAMYCIN A] | 4 (≈ 8.26 µM) | > 512 | 2 (≈ 4.13 µM) | 128 (≈ 264 µM) | 8 (≈ 16.5 µM) | 16 (≈ 33 µM) | 8 (≈ 16.5 µM) | 32 (≈ 66 µM) | > 512 | > 512 | > 512 | 32 (≈ 66 µM) | 1 (≈ 2.06 µM) | –
NC[C@@H]1O[C@H](O[C@H]2[C@@H](OC(=O)Nc3ccc(Cl)cc3)[C@H](O[C@@H]3[C@@H](OC(=O)Nc4ccc(Cl)cc4)[C@H](N)C[C@H](N)[C@H]3O[C@H]3O[C@H](CN)[C@@H](OC(=O)Nc4ccc(Cl)cc4)[C@H](OC(=O)Nc4ccc(Cl)cc4)[C@H]3N)O[C@@H]2COC(=O)Nc2ccc(Cl)cc2)[C@H](N)[C@@H](OC(=O)Nc2ccc(Cl)cc2)[C@@H]1OC(=O)Nc1ccc(Cl)cc1.O=C(O)C(F)(F)F | 64 | 64 | 16 | 32 | 128 | > 256 | > 256 | 256 | > 256 | 256 | 128 | > 256 | 256 | –
NC[C@H]1OC(O[C@H]2[C@H](OCc3ccccc3)[C@@H](O[C@H]3O[C@H](COCc4ccccc4)[C@@H](OCc4ccccc4)[C@H](N)[C@H]3OCc3ccccc3)[C@H](N)C[C@@H]2N)[C@H](OCc2ccccc2)[C@@H](OCc2ccccc2)[C@@H]1OCc1ccccc1.O=C(O)C(F)(F)F (stereo not given in full) | 8 | 8 | 4 | 8 | 32 | 32 | 32 | 16 | > 64 | > 64 | > 64 | > 64 | > 64 | –
NC[C@@H]1O[C@H](O[C@H]2[C@@H](OCc3ccccc3)[C@H](O[C@@H]3[C@@H](OCc4ccccc4)[C@H](N)C[C@H](N)[C@H]3O[C@H]3O[C@H](CN)[C@@H](OCc4ccccc4)[C@H](OCc4ccccc4)[C@H]3N)O[C@@H]2COCc2ccccc2)[C@H](N)[C@@H](OCc2ccccc2)[C@@H]1OCc1ccccc1.O=C(O)C(F)(F)F | 4 | 4 | 2 | 2 | 16 | 16 | 8 | 4 | 32 | 64 | 8 | 16 | 8 | –
NC[C@@H]1O[C@H](O[C@H]2[C@@H](O)[C@H](O[C@@H]3[C@@H](O)[C@H](N)C[C@H](N)[C@H]3O[C@H]3O[C@H](CN)[C@@H](O)[C@H](O)[C@H]3N)O[C@@H]2CO)[C@H](N)[C@@H](O)[C@@H]1O [FRAMYCETIN] | 1 (≈ 1.63 µM) | 256 (≈ 416 µM) | 0.25 (≈ 0.407 µM) | 0.5 (≈ 0.813 µM) | 32 (≈ 52.1 µM) | 8 (≈ 13 µM) | 4 (≈ 6.51 µM) | – | 512 (≈ 833 µM) | 512 (≈ 833 µM) | > 512 | 64 (≈ 104 µM) | 1 (≈ 1.63 µM) | –
